Experimental data from ChEMBL document CHEMBL4004850, “Rational design of reversible inhibitors for trehalose 6-phosphate phosphatases” (Eur J Med Chem, 2017).

What was measured:
[1] = system: Mycobacterium tuberculosis; experiment: Inhibition of Mycobacterium tuberculosis T6PP using T6P as substrate assessed as fraction of enzyme unbound with compound by measuring ratio of initial velocities of T6P substrate hydrolysis in presence and absence of compound at 1 mM after 5 mins by BioMol green dye based HTS assay
In short: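 Mt-T6PP (5–25 nM, freshly purified) in 25 mM Hepes pH 7.5, 50 mM NaCl, 5 mM MgCl₂, 5% glycerol at 25 °C. T6P at Km. Initial velocity was measured with and without 1 mM inhibitor; released phosphate read as absorbance at 625 nm after 30 min incubation. VI/V is the unbound-enzyme fraction.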

[2] = Inhibition of Mycobacterium tuberculosis T6PP using T6P as substrate by Lineweaver-Burk plot analysis
In short: (§1)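 Continuous phosphate-release assay (EnzChek, MESG/purine nucleoside phosphorylase) at 25 °C. Initial velocities of T6P hydrolysis by T6PP were taken at varied T6P with inhibitor at 0, Ki and 2×Ki. Km and Vmax come from double-reciprocal plots.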

[3] = system: Mycobacterium tuberculosis; experiment: Inhibition of Mycobacterium tuberculosis T6PP assessed as Vmax for substrate using T6P as substrate by Lineweaver-Burk plot analysis; in short: as §1
[4] = system: Mycobacterium tuberculosis; experiment: Inhibition of Mycobacterium tuberculosis T6PP assessed as Km for substrate using T6P as substrate at 1 mM by Lineweaver-Burk plot analysis; in short: as §1

CCCCCCCCc1ccc(O[C@@H]2O[C@H](COS(=O)(=O)O)[C@@H](O)[C@H](O)[C@H]2O)cc1
Ratio [1]: 0.42
Ki [2]: > 300 µM

O=S(=O)(O)OC[C@H]1O[C@@H](Oc2ccc(-c3ccccc3)cc2)[C@H](O)[C@@H](O)[C@@H]1O
Vmax [3]: 0.0271 µM/s
Km [4]: 838 µM
Ratio [1]: 0.58
Ki [2]: 1600 µM

O=P(O)(O)OC[C@H]1O[C@@H](Oc2ccccc2)[C@H](O)[C@@H](O)[C@@H]1O
Ratio [1]: 0.94

CO[C@H]1O[C@H](COS(=O)(=O)O)[C@@H](O)[C@H](O)[C@H]1O
Ratio [1]: 0.91

O=S(=O)(O)OC[C@H]1O[C@@H](Oc2cccc(CO)c2)[C@H](O)[C@@H](O)[C@@H]1O
Ratio [1]: 0.69

CCCCCCCCO[C@@H]1O[C@H](COS(=O)(=O)O)[C@@H](O)[C@H](O)[C@H]1O
Ratio [1]: 0.83

O=Cc1ccccc1O[C@@H]1O[C@H](COS(=O)(=O)O)[C@@H](O)[C@H](O)[C@H]1O
Ratio [1]: 1.17

O=S(=O)(O)OC[C@H]1O[C@H](O[C@H]2O[C@H](CO)[C@@H](O)[C@H](O)[C@H]2O)[C@H](O)[C@@H](O)[C@@H]1O
Ratio [1]: 0.43
Ki [2]: 130 µM

OC[C@H]1O[C@@H](Nc2ccccc2)[C@H](O)[C@@H](O)[C@@H]1O
Ratio [1]: 0.88

O=S(=O)(O)OC[C@H]1O[C@@H](Oc2ccc(CO)cc2)[C@H](O)[C@@H](O)[C@@H]1O
Ratio [1]: 0.85

COc1cc(C=O)cc(OC)c1O[C@@H]1O[C@H](COS(=O)(=O)O)[C@@H](O)[C@H](O)[C@H]1O
Ratio [1]: 1.09

O=S(=O)(O)OC[C@H]1O[C@H](Oc2ccccc2)[C@H](O)[C@@H](O)[C@@H]1O
Ratio [1]: 1.17

O=Cc1cccc(O[C@@H]2O[C@H](COS(=O)(=O)O)[C@@H](O)[C@H](O)[C@H]2O)c1
Vmax [3]: 0.247 µM/s
Km [4]: 712 µM
Ratio [1]: 0.67
Ki [2]: 1700 µM

OC[C@H]1O[C@@H](n2cc(-c3ccccc3)nn2)[C@H](O)[C@@H](O)[C@@H]1O
Ratio [1]: 0.95

O=S(=O)(O)OC[C@H]1O[C@@H](Oc2ccccc2)[C@H](O)[C@@H](O)[C@@H]1O
Ratio [1]: 0.94

O=S(=O)(O)OC[C@H]1O[C@H](O)[C@H](O)[C@@H](O)[C@@H]1O
Ratio [1]: 0.97

CO[C@H]1O[C@H](COS(=O)(=O)O)[C@@H](OCc2ccccc2)[C@H](O)[C@H]1O
Ratio [1]: 1.11

OC[C@H]1O[C@H](O[C@H]2O[C@H](CO)[C@@H](O)[C@H](O)[C@H]2O)[C@H](O)[C@@H](O)[C@@H]1O [TREHALOSE]
Ratio [1]: 0.83

O=S(=O)(O)OC[C@H]1O[C@@H](Oc2ccc(F)c(F)c2)[C@H](O)[C@@H](O)[C@@H]1O
Ratio [1]: 0.8

CO[C@H]1O[C@H](COS(=O)(=O)O)[C@@H](O)[C@H](O)[C@H]1OCc1ccccc1
Ratio [1]: 1.01

O=[N+]([O-])c1ccc(O[C@@H]2O[C@H](COS(=O)(=O)O)[C@@H](O)[C@H](O)[C@H]2O)cc1
Ratio [1]: 1.27

OC[C@H]1O[C@@H](NC(=S)Nc2ccccc2)[C@H](O)[C@@H](O)[C@@H]1O
Ratio [1]: 1.04

O=S(=O)(O)OCc1cccc(O[C@@H]2O[C@H](CO)[C@@H](O)[C@H](O)[C@H]2O)c1
Ratio [1]: 0.96

CCCCCCCCc1ccc(O[C@H]2O[C@H](COS(=O)(=O)O)[C@@H](O)[C@H](O)[C@H]2O)cc1
Ki [2]: 100 µM

CC(=O)Nc1ccc(O[C@@H]2O[C@H](COS(=O)(=O)O)[C@@H](O)[C@H](O)[C@H]2O)cc1
Ratio [1]: 0.94

CCCCCCc1ccc(O[C@H]2O[C@H](COS(=O)(=O)O)[C@@H](O)[C@H](O)[C@H]2O)cc1
Ki [2]: > 400 µM

O=S(=O)(O)OC[C@H]1O[C@@H](n2cc(-c3ccccc3)nn2)[C@H](O)[C@@H](O)[C@@H]1O
Ratio [1]: 0.98

O=S(=O)(O)OC[C@H]1O[C@H](OCc2ccccc2)[C@H](O)[C@@H](O)[C@@H]1O
Ratio [1]: 0.83

NS(=O)(=O)OCc1cccc(N[C@@H]2O[C@H](CO)[C@@H](O)[C@H](O)[C@H]2O)c1
Ratio [1]: 1.17

O=Cc1ccc(O[C@@H]2O[C@H](COS(=O)(=O)O)[C@@H](O)[C@H](O)[C@H]2O)cc1
Ratio [1]: 0.87

O=S(=O)(O)OC[C@H]1O[C@@H](Oc2ccccc2CO)[C@H](O)[C@@H](O)[C@@H]1O
Ratio [1]: 0.89

Nc1ccc(O[C@@H]2O[C@H](COS(=O)(=O)O)[C@@H](O)[C@H](O)[C@H]2O)cc1
Ratio [1]: 1

O=S(=O)(O)OC[C@H]1O[C@@H](Oc2cccc3ccccc23)[C@H](O)[C@@H](O)[C@@H]1O
Ratio [1]: 0.85

CO[C@H]1O[C@H](COS(=O)(=O)O)[C@@H](O)[C@H](OCc2ccccc2)[C@H]1O
Ratio [1]: 1.16

OC[C@H]1O[C@@H](Oc2ccccc2)[C@H](O)[C@@H](O)[C@@H]1O
Ratio [1]: 0.81

OC[C@H]1O[C@H](Oc2ccccc2)[C@H](O)[C@@H](O)[C@@H]1O
Ratio [1]: 0.88

CCCCCCc1ccc(O[C@@H]2O[C@H](COS(=O)(=O)O)[C@@H](O)[C@H](O)[C@H]2O)cc1
Ki [2]: > 400 µM
